Compound activity from PubChem BioAssay.
Compounds with a hit are over-represented: about 2.2% of the library has one in this group of screens.
PfGluPho inh – PfG6PD enzyme inhibitors, primary screen, biochemical, fluorescence intensity, uHTS; PfGluPho enzyme, NADPH resazurin-diaphorase fluorescence; inhibition, % at 20 µM; hit rate 0.78% among 350,000; AID 504690, 2011;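 active = inhibition reaching at least a set limit at 20 µM in the primary screen, cut at about 59% in these data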;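 also: 0% = DMSO wells with substrate and 100% = DMSO wells lacking glucose-6-phosphate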
M18AAP inhibitor – PfM18AAP inhibitors, malaria aminopeptidase, primary screen, biochemical, QFRET, recombinant enzyme | hit rate 1.2% among 290,000 | inhibition, % at 7.35 µM | AID 1822, 2009 | M18 aspartyl aminopeptidase (Plasmodium falciparum 3D7) | H-Glu-NHMec fluorogenic cleavage;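 active = inhibition above the campaign mean inhibition over all tested compounds plus 3 SD, cut at about 28% in these data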;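 also: 0% = plate median of test compound wells and 100% = 2 mM ZnCl2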
Neddyl block – inhibitors of cullin neddylation, primary screen, biochemical, TR-FRET, uHTS, NAE and Ubc12. NEDD8-conjugating enzyme Ubc12 (Homo sapiens) + NEDD8-activating enzyme E1 regulatory …. inhibition, % at 25 µM. hit rate 0.58% among 360,000. AID 651699, 2012; in the data active = inhibition above about 36%
HKDC1 inh – HKDC1 hexokinase inhibitors, primary screen, biochemical, fluorescence, uHTS | Q2TB90 | recombinant HKDC1, G6PDH/diaphorase resazurin coupled fluorescence | inhibition, % at 20 µM | hit rate 0.16% among 340,000 | AID 493160, 2011;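 active = inhibition above about 35% when tested at 20 µM, limit read from the data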;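 also: plate controls were DMSO wells with enzyme for no effect and DMSO wells lacking enzyme for full effect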
Target sequence (Q2TB90 whole entry, looked up): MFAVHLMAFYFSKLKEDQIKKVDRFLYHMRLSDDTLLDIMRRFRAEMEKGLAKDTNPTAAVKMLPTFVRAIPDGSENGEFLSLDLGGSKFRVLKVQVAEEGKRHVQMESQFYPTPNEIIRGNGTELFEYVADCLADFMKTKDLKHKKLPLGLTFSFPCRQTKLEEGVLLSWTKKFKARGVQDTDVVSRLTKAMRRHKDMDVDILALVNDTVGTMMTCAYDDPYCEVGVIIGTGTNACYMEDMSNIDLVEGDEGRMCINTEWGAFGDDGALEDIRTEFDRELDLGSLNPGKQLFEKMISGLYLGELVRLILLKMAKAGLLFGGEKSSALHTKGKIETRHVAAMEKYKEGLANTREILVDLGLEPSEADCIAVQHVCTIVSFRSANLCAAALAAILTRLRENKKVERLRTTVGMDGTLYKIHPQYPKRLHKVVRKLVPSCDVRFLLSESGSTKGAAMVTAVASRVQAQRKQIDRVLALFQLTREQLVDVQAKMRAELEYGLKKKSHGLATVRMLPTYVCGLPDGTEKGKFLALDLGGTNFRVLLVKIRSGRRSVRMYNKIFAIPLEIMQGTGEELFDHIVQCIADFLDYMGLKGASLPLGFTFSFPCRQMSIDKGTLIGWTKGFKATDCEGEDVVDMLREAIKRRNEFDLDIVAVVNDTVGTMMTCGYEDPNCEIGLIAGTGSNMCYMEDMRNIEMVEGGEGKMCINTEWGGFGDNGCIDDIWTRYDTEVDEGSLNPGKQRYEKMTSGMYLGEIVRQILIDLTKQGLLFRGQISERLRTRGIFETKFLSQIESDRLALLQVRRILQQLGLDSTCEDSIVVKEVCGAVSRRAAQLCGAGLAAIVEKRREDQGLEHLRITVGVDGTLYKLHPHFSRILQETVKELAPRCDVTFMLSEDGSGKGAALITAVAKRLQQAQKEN
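Assay system – recombinant HKDC1 (HK5) hexokinase enzyme, produced in-house · Input – HKDC1 at 5 µg/mL · Reagent – glucose plus 1 mM ATP as hexokinase substrates · Timing – 90 min reaction incubation at room temperature, dark · Measured by – G6PDH/diaphorase-coupled fluorescence, 1 mM NADP, 100 µM resazurin, 525/613 nm · Benchmarks – DMSO-enzyme wells negative, buffer-substituted wells positive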
Active calls of the source: *; . = no result shown.

SMILES | PfGluPho inh | M18AAP inhibitor | Neddyl block | HKDC1 inh
O=C1NC(=S)S/C1=C\c1ccc(SCc2ccco2)o1 | 26 | 37* | -4 | 51*
Cc1cc(Cl)ccc1N=C1N=C(N)c2ccccc21 | 8 | -9 | -3 | 0
Cc1cc(C)nc(Sc2ncnc(N)c2[N+](=O)[O-])n1 | 6 | 50* | -5 | 0
Cc1ccc(C(=O)NC(=S)Nc2ccc(-c3ccc(CO)o3)cc2)cc1 | 7 | -10 | -87 | -11
Cc1ccsc1C=Nc1ccc(O)cc1 | 84* | 12 | -24 | 24
CC(=O)c1cccc(OCc2cc(C(=O)N(C)Cc3nccs3)no2)c1 | -9 | . | 0 | .
N#CC1(C#N)COC23CCCCC2C1(C#N)C(=N)O3 (stereo unspecified) | 12 | -4 | 42* | -4
COc1ccc(CNC(=O)C[C@H]2C[C@H](C(=O)N3CCCCC3)[C@@]3(C)c4[nH]c5ccc(Cl)cc5c4CCN3C2=O)cc1OC | 21 | . | 11 | 3
Cc1ccc(CS(=O)Cc2ccc(C(=O)NCc3ccc(OC(C)C)cc3)o2)cc1 (stereo unspecified) | -16 | 9 | -2 | -4
O=S(=O)(Nc1ccc(Cl)cc1NS(=O)(=O)c1ccccc1)c1ccccc1 | 5 | . | -11 | 1
CSc1ccc(/C=C/C(=O)OCC(=O)NCC2CCCO2)cc1 (stereo unspecified) | -1 | . | 66* | -3
COc1ccc(/C=N/Nc2cc(C)nc(NS(=O)(=O)c3ccc(C)cc3)n2)cc1 | -12 | 23 | 2 | 13
O=C(O)c1ccc(N/N=C2/CCSc3ccc(F)cc32)cc1 | -6 | 29* | -13 | -2
O=C1O[C@@H](c2ccc(O)cc2)Cc2cccc(O)c21 | 2 | . | 39* | -2
CCCCN(CC)C(=O)c1cc2cc3ccc(OC)cc3nc2o1 | 18 | 0 | 56* | 15
Cc1nc2cc(C(=O)O)ccc2s1 | -2 | 30* | -1 | -4
Cc1ccccc1C(=O)N1CCN(c2ccc(N3CCOCC3)nn2)CC1 | 1 | . | 60* | -8
C[C@H](NC(=O)c1nc[nH]c1C(=O)NCCCCCN)C(=O)OCc1ccccc1 | 14 | . | -12 | -1
COc1ccc(OC)c(C2CC(=O)N3CN(c4cccc(Cl)c4)CSC3=C2C#N)c1 (stereo unspecified) | 56 | 20 | -34 | 3
O=C(O)c1ccc(N/N=C/C=C/c2ccccc2[N+](=O)[O-])cc1 | 8 | 41* | -27 | 4
CN(Cc1ccc(OC(F)F)cc1)C(=O)c1cccc(S(=O)(=O)N2CCN(c3ccccc3)CC2)c1 | 6 | . | -10 | 2
CCOc1ccc(C(=O)NC(=S)Nc2ccc(N3CCCCC3)cc2)cc1[N+](=O)[O-] | 64* | 2 | -15 | -7
CC1CCc2c(sc3nc(CSc4ncn[nH]4)[nH]c(=O)c23)C1 (stereo unspecified) | -11 | 56* | 13 | -5
O=c1c2ccccc2cnn1Cc1nnc(-c2cccs2)o1 | -9 | 1 | 4 | 2
O=C(O)c1ccc(N/N=C/c2cn(Cc3ccccc3F)c3ccccc23)cc1 | -28 | 15 | 46* | 3
SMILES | PfGluPho inh | M18AAP inhibitor | Neddyl block | HKDC1 inh
O=[N+]([O-])c1cc(/C=N\Nc2ccccn2)ccc1Cl | 0 | -10 | -16 | 6
O=C1/C(=C\c2ccco2)SC(=S)N1c1ccc(O)cc1 | -3 | 31* | -11 | -6
COc1ccc(/C=N/n2c(COc3ccccc3)n[nH]c2=S)cc1OC | 27 | 30* | -7 | -5
CC(=O)c1ccc(-c2ccc(C(=O)N3CCC(C(N)=O)CC3)o2)cc1 | -13 | . | 69* | -6
Oc1ccccc1/C=N/NC(=S)NC1CC2CC1C1C=CCC21 (stereo unspecified) | -1 | 2 | 53* | -25
Cc1cc(/C=N/NC(N)=S)c(O)c(/C=N/NC(N)=S)c1 | -19 | 45* | -64 | -15
CCCC(=O)N1CCC1(C)C(=O)NS(=O)(=O)c1cc(C)ccc1F (stereo unspecified) | . | . | -4 | .
O=C(CN1c2cccc3cccc(c23)S1(=O)=O)N1CCOCC1 | -9 | -7 | 47* | 14
COc1cc(/C=N/Nc2cccc(C)c2)ccc1OC(=O)c1ccco1 | 2 | 3 | 3 | -5
COCc1nnc(NC(=O)C2CCN(C(=O)c3ccco3)CC2)s1 | 7 | 19 | -16 | 2
O=C(CC1Sc2ncnn2C1=O)Nc1ccc(Br)cc1 (stereo unspecified) | 3 | 37* | 4 | -3
CC(=O)c1ccc(NC(=S)NCCc2ccc(S(N)(=O)=O)cc2)cc1 | -15 | 0 | -43 | 0
